In ChEMBL document CHEMBL4145622, “Banksialactones and Banksiamarins: Isochromanones and Isocoumarins from an Australian Fungus, Aspergillus banksianus” (2018):
Converted amounts (≈) assume the structure as drawn. The source made the active and inactive calls. The calls are words filed in the database; no cut-off is given here.

Assays:
Bacillus spizizenii [1] = assay: Antibacterial activity against Bacillus subtilis ATCC 6633 after 48 hrs by resazurin dye based assay; assay type: functional; settings: for MIC: ATCC 6633, 48 h
Method in brief: (§1)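 Bacteria pre-grown 24 h in nutrient broth at 28 °C, 100−250 rpm, diluted to 0.01 absorbance unit per mL. Inoculated into wells of compound dispersed in nutrient agar with resazurin (12.5 μg/mL). Test range 100 to 0.05 μg/mL (2-fold dilutions, 1% DMSO). Incubated 48 h at 28 °C. MIC read visually by blue-to-pink colour change.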

Escherichia coli = assay: Antibacterial activity against Escherichia coli ATCC 25922 after 48 hrs by resazurin dye based assay; assay type: functional, organism-based; method in brief: as §1
Candida albicans = assay: Antifungal activity against Candida albicans ATCC 10231 after 48 hrs by bromocresol green dye based assay; assay type: functional, organism-based
Method in brief: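 C. albicans grown 24 h in 1% malt extract broth, 250 rpm, 24 °C, diluted to 0.005 absorbance unit per mL. Inoculated onto compound in malt extract agar with bromocresol green (50 μg/mL). Test range 100 to 0.05 μg/mL in 1% DMSO. Incubated 24 °C, 48 h. MIC read visually by blue-to-yellow colour change.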

[2] = (§2) Cytotoxicity against mouse NS1 cells after 48 hrs by resazurin dye based assay; assay type: functional
Method in brief: (§3)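 NS-1 myeloma cells seeded at 50 000 cells/mL in DMEM + 10% FBS + 1% penicillin/streptomycin, 37 °C, 5% CO2. Compound range 100 to 0.05 μg/mL (2-fold dilutions, 1% DMSO). Resazurin (250 μg/mL, 10 μL) added at 48 h, then incubated a further 48 h. MIC end point read visually.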

Tritrichomonas suis [3] = assay: Antiprotozoal activity against Tritrichomonas foetus KV1 up to 100 ug/ml; assay type: functional, organism-based
Method in brief: (§4)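 Trophozoites seeded at 4 × 10^4 cells/mL in medium containing tryptone, yeast extract, glucose, L-cysteine, phosphates, ascorbic acid, FeSO4 and 10% newborn calf serum. Compound range 100 to 0.05 μg/mL in 1% DMSO. Plates held anaerobically at 37 °C.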

Tritrichomonas suis [4] = assay: Antiprotozoal activity against Tritrichomonas foetus KV1; assay type: functional; method in brief: as §4
Mus musculus [5] = species on record: Mus musculus; assay: as §2; assay type: functional; method in brief: as §3
Saccharomyces cerevisiae [6] = assay: Antifungal activity against Saccharomyces cerevisiae ATCC 9763 up to 100 ug/ml 48 hrs by bromocresol green dye based assay; assay type: functional, organism-based
Method in brief: (§5)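 S. cerevisiae grown 24 h in 1% malt extract broth, 250 rpm, 24 °C, diluted to 0.03 absorbance unit per mL. Inoculated onto compound in malt extract agar with bromocresol green (50 μg/mL). 2-fold series from 100 to 0.05 μg/mL in 1% DMSO. Incubated at 24 °C for 48 h. MIC read visually by blue-to-yellow colour change.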

Bacillus spizizenii [7] = assay: Antibacterial activity against Bacillus subtilis ATCC 6633 up to 100 ug/ml 48 hrs by resazurin dye based assay; assay type: functional, organism-based; method in brief: as §1
Mus musculus [8] = species on record: Mus musculus; assay: Cytotoxicity against mouse NS1 cells up to 100 ug/ml 48 hrs by resazurin dye based assay; assay type: functional, cell-based; method in brief: as §3
Saccharomyces cerevisiae [9] = assay: Antifungal activity against Saccharomyces cerevisiae ATCC 9763 after 48 hrs by bromocresol green dye based assay; assay type: functional; settings: ATCC 9763, 48 h; method in brief: as §5

SMILES | Activity (Escherichia coli) | Activity (Candida albicans) | Activity (Tritrichomonas suis [4]) | Activity (Bacillus spizizenii [1]) | Activity (Mus musculus [5]) | further results
COc1cc(O)c2c(c1C)[C@H](C)[C@](O)(COC(=O)c1c(O)cc(O)c(C)c1C)OC2=O | inactive | inactive | – | – | – | MIC (Bacillus spizizenii [1]): 50 µg/mL (≈ 116 µM); MIC [2]: 100 µg/mL (≈ 231 µM); Activity (Tritrichomonas suis [3]): inactive
O=c1[nH]cc(F)c(=O)[nH]1 [FLUOROURACIL] | – | – | – | – | – | MIC [2]: 0.8 µg/mL (≈ 6.15 µM)
COc1cc(O)c2c(c1C)[C@](C)(O)[C@H](C)OC2=O | inactive | inactive | inactive | inactive | inactive | –
COc1cc(O)cc2c1C(=O)c1c(O)cc(C)cc1C2=O [QUESTIN] | inactive | inactive | – | – | – | Activity (Saccharomyces cerevisiae [6]): inactive; MIC (Tritrichomonas suis [4]): 12.5 µg/mL (≈ 44 µM); Activity (Bacillus spizizenii [7]): inactive; Activity (Mus musculus [8]): inactive
COC(=O)Nc1nc2cc(C(=O)c3ccccc3)ccc2[nH]1 [MEBENDAZOLE] | – | – | – | – | – | MIC (Tritrichomonas suis [4]): 1.6 µg/mL (≈ 5.42 µM)
COc1cc(O)c2c(c1C)[C@H](C)[C@](O)(CSCC(O)C(=O)O)OC2=O (some centres not stated) | inactive | inactive | inactive | inactive | inactive | –
COc1cc(O)c2c(c1C)[C@H](C)[C@](O)(COC(=O)c1c(C)cc3c(c1O)C(=O)c1c(O)cc(O)cc1C3=O)OC2=O | inactive | inactive | – | – | – | Activity (Saccharomyces cerevisiae [6]): inactive; MIC (Tritrichomonas suis [4]): 12.5 µg/mL (≈ 22.1 µM); MIC (Bacillus spizizenii [1]): 25 µg/mL (≈ 44.3 µM); MIC [2]: 100 µg/mL (≈ 177 µM)
Clc1ccccc1C(c1ccccc1)(c1ccccc1)n1ccnc1 [CLOTRIMAZOLE] | – | – | – | – | – | MIC (Saccharomyces cerevisiae [9]): 0.2 µg/mL (≈ 0.58 µM)
COc1cc(O)c2c(c1C)[C@H](C)[C@](O)(COC(=O)c1c(C)c(C)c(O)c(C)c1O)OC2=O | inactive | inactive | – | – | – | MIC (Tritrichomonas suis [4]): 50 µg/mL (≈ 112 µM); MIC (Bacillus spizizenii [1]): 25 µg/mL (≈ 56 µM); MIC (Saccharomyces cerevisiae [9]): 50 µg/mL (≈ 112 µM); MIC [2]: 100 µg/mL (≈ 224 µM)
COc1cc(O)c2c(c1C)[C@H](C)[C@H](CO)OC2=O | inactive | inactive | inactive | inactive | inactive | –
Cc1c(O)cc(O)c2c1[C@H](C)[C@](O)(CO)OC2=O | inactive | inactive | inactive | inactive | inactive | –
COc1cc(O)c2c(c1C)[C@H](C)[C@](O)(CO)OC2=O | inactive | inactive | inactive | inactive | inactive | –
COc1cc(O)c2c(c1C)[C@H](C)[C@](O)(C[S+](C)[O-])OC2=O (some centres not stated) | inactive | inactive | inactive | inactive | inactive | –
CC1(C)S[C@@H]2[C@H](NC(=O)[C@H](N)c3ccccc3)C(=O)N2[C@H]1C(=O)O [AMPICILLIN] | – | – | – | – | – | MIC (Bacillus spizizenii [1]): 0.4 µg/mL (≈ 1.14 µM)
COc1cc(OC)c2c(c1C)[C@](C)(O)[C@H](C)OC2=O | inactive | inactive | inactive | inactive | inactive | –
